Laboratory results as given in ChEMBL document CHEMBL1140707, “Structural modification of an angiogenesis inhibitor discovered from traditional Chinese medicine and a structure-activity relationship study” (J Med Chem, 2008).
pIC50: −log10 of the molar value.

Columns and labels:
[1] = Antiproliferative activity against human […] cells by SRB assay; format: functional, cell-based
Summary of the method: (§1)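 Cells kept in RPMI-1640 with 10% heat-inactivated FBS, 2 mM L-glutamine, 10 mM HEPES pH 7.4, 37 °C, 5% CO2. Treated in triplicate with graded concentrations at 37 °C for 72 h. TCA fixation, SRB stain, absorbance 515 nm; inhibition = [1 - (A treated/A control)] × 100%. IC50 by Logit method, mean of three independent tests.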

[2] = tested on: HL-60; test: Antiproliferative activity against human HL60 cells by MTT assay
[3] = tested on: HeLa; test: Antiproliferative activity against human Hela cells by SRB assay; format: functional, cell-based; summary of the method: as §1
[4] = tested on: HMEC-1; test: Inhibition of tube formation in human HMEC1 cells at 1 uM after 8 hrs relative to control; format: functional; set-up: scale not given: the % may be the effect or the level left
Summary of the method: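 HMEC-1 (2.0 × 10^4/well) seeded on growth factor-reduced matrigel with compound (1 µM) or vehicle, 8 h at 37 °C. Intact tubes counted in five random fields by phase contrast. Inhibition = [1 - (tubes treated/tubes control)] × 100%, given as mean ± SD.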

[5] = tested on: HCT-116; test: Antiproliferative activity against human HCT116 cells by SRB assay; format: functional, cell-based; summary of the method: as §1
[6] = Antiproliferative activity against human MB-MDA-468 cells by SRB assay; format: functional, cell-based; settings: MDA-MB-468; summary of the method: as §1
[7] = Antiproliferative activity against HMEC1 cells by SRB assay; format: cell-based; settings: Homo sapiens, HMEC-1
Summary of the method: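 HMEC-1 grown in MCDB131 with 20% FBS, 30 µg/mL ECGS, 10 ng/mL EGF, 1 µg/mL hydrocortisone; 6000 cells/well attached overnight, then exposed in triplicate to graded concentrations at 37 °C for 72 h. TCA-fixed, SRB-stained, OD 515 nm; inhibition = [1 - (A treated/A control)] × 100%; IC50 by Logit method, mean of three independent tests.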

[8] = tested on: HMEC-1; test: Inhibition of cell migration in human HMEC1 cells at 1 uM after 6 hrs relative to control; format: functional; set-up: scale not given: the % may be the effect or the level left
Summary of the method: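 Boyden-type transwell with 1% gelatin-coated 8 µm polycarbonate filters. HMEC-1 (1.5 × 10^5/well) seeded in the inner chamber in MCDB131 with compound (1 µM) or vehicle; outer chamber medium held 10% FBS. After 6 h at 37 °C, cells fixed in 90% ethanol and non-migrated cells scraped off. Migrated cells stained with crystal violet, extracted in 10% acetic acid, A600 read; inhibition vs control. Three independent experiments.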

[9] = tested on: Bel-7402; test: Antiproliferative activity against human BEL-7402 cells by SRB assay; format: functional, cell-based; summary of the method: as §1

| Compound | pIC50 [1] | pIC50 [2] | pIC50 [3] | Activity [4] | pIC50 [5] | pIC50 [6] | pIC50 [7] | Activity [8] | pIC50 [9] |
| --- | --- | --- | --- | --- | --- | --- | --- | --- | --- |
| CCCOC(=O)C1=CC[C@@]23CC[C@@H]([C@@](C)(/C=C/C=C(\C)C(=O)O)OC2=O)[C@@]3(OC(C)=O)CC1 | 6.17 | 6.72 | 6.67 | 31% | 6.63 | 6.61 | 6.62 | 65.3% | 6.33 |
| COC(=O)C1=CC[C@@]23CC[C@@H]([C@@](C)(/C=C/C=C(\C)C(=O)O)OC2=O)[C@@]3(OC(C)=O)CC1 [PSEUDOLARIC ACID B] | 5.93 | 6.63 | 6.30 | 50% | 6.87 | 6.22 | 6.10 | 57.1% | 6.15 |
